Data on nine molecules can be found in ChEMBL document CHEMBL1145184, “Synthesis, X-ray crystal structure study, and cytostatic and antiviral evaluation of the novel cycloalkyl-N-aryl-hydroxamic acids” (J Med Chem, 2005).

Molecules are shown by their SMILES. ≈ marks a conversion by molar mass, not a printed value. Bounds are passed on as bounds.

One experiment deals with MCF7. As to the kind of experiment: Inhibitory concentration of the compound was determined against MCF-7 cell line. Particulars: Homo sapiens. The class given is functional, cell-based.
Experiment [1] deals with Cell line. As to the kind of experiment: Minimum cytotoxic concentration that causes a microscopically detectable alteration of cell morphology. The class given is functional. Particulars: Homo sapiens.
Experiment [2] has as its system Cytomegalovirus. Put plainly: Effective concentration against AD-169 strain of CMV virus expressed in HEL cells. The class given is functional, organism-based. Conditions: Human betaherpesvirus 5, HEL. The method, boiled down: (§1)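 Human embryonic lung (HEL) cell cultures infected with cytomegalovirus at 100 plaque forming units. EC50 is the concentration that cuts plaque formation by 50%, given in µg/mL.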

A further experiment concerns MOLT-4. As to the kind of experiment: Inhibitory concentration of the compound was determined against Molt 4/C8 cell line. The class given is functional, cell-based. Conditions: Homo sapiens.
The subject of experiment [3] is CCRF-CEM. As to the kind of experiment: Inhibitory concentration of the compound was determined againstCEM cell line. Particulars: Homo sapiens. The class given is functional, cell-based.
The test system of the next experiment is SW-620. Put plainly: Inhibitory concentration of the compound was determined against SW6 20 cell line. The class given is functional, cell-based. Particulars: Homo sapiens.
The next experiment deals with HEp-2. As to the kind of experiment: Inhibitory concentration of the compound was determined against Hep2 cell line. The class given is functional, cell-based. Conditions: Homo sapiens.
A short description of experiment [4]: Inhibitory concentration of the compound was determined against W138 cell line. The class given is functional, cell-based, Homo sapiens. The method in brief:
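Cytostatic test on human normal fibroblasts, run in the same panel as the malignant tumour lines L1210, Molt4/C8, CEM, SW620, Hep2, MiaPaCa2, MCF7 and HeLa. The value is reported as an IC50.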

For experiment [5], the system named is L1210. As to the kind of experiment: Inhibitory concentration of the compound was determined against L1210 cell line. The class given is functional, cell-based. Conditions: Mus musculus.
The subject of experiment [6] is HeLa. Put plainly: Inhibitory concentration of the compound was determined against HeLa cell line. The class given is functional, cell-based. Particulars: Homo sapiens.
In experiment [7] the test system is Cytomegalovirus. As to the kind of experiment: Effective concentration against Davis strain of CMV virus expressed in HEL cells. The class given is functional, organism-based. Particulars: Human betaherpesvirus 5, HEL. The method in brief:
as §1

The test system of a further experiment is MIA PaCa-2. Put plainly: Inhibitory concentration of the compound was determined against MiaPaCa2 cell line. The class given is functional, cell-based. Conditions: Homo sapiens.
The test system of experiment [8] is Cell line. As to the kind of experiment: Cytotoxic concentration required to reduce cell growth by 50%. The class given is functional. Conditions: Homo sapiens. The method in brief: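 Growth of HEL cells was measured. CC50 is the concentration that reduces cell growth by 50%, given in µg/mL.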
Experiment [9] deals with HeLa. Put plainly: Inhibitory concentration of the compound was determined againstHeLa cell line. The class given is functional, cell-based. Conditions: Homo sapiens.
The subject of experiment [10] is CCRF-CEM. Put plainly: Inhibitory concentration was determined against CEM cell line. Particulars: Homo sapiens. The class given is functional, cell-based.
For experiment [11], the system named is CCRF-CEM. Put plainly: Inhibitory concentration ofthecompound was determined against CEM cell line. The class given is functional, cell-based. Particulars: Homo sapiens.
Experiment [12] relates to L1210. As to the kind of experiment: Inhibitory concentration against L1210 cell line. The class given is functional, cell-based. Conditions: Mus musculus.

What is called IC50 is the midpoint of a concentration-inhibition curve. The EC50 is the concentration giving half of the maximal effect. A word on the CC50: it is the concentration giving 50% cytotoxicity. Low values mean harm at low concentration, high ones better tolerance by the cells. In the case of `O=C(CC1CCCCC1)N(O)c1ccccc1`, the IC50 with MCF7 is more than 100 µM; in the experiment on MOLT-4, 41 µM; in the experiment on CCRF-CEM [3], 40 µM; with SW-620 it was 20 µM; with HEp-2, more than 100 µM; in experiment [4], 70 µM. Moreover, the IC50 in the experiment on L1210 [5] was found to be 27 µM; in the experiment with HeLa [6], 30 µM; with MIA PaCa-2 it was 40 µM. The MCC in the experiment on Cell line [1] stood at 100 µg/mL. The EC50 with Cytomegalovirus [2] and in the experiment with Cytomegalovirus [7] was 8 µg/mL (≈ 34.3 µM) in each case. Moreover, the CC50 with Cell line [8] is more than 200 µg/mL.

With `O=C(N(O)c1ccc(Cl)cc1)C12CC3CC(CC(C3)C1)C2`, the IC50 with MCF7 is more than 100 µM; in the experiment with MOLT-4, not below 500 µM; with CCRF-CEM [3], more than 500 µM; in the experiment on SW-620 it was more than 100 µM; with HEp-2, more than 100 µM; in [4], more than 100 µM. Besides, the IC50 was 290 µM in the experiment on L1210 [5], more than 100 µM in the experiment on HeLa [6] and more than 100 µM in the experiment on MIA PaCa-2. In the experiment with Cell line [1], the MCC worked out at 100 µg/mL. Further, the figures for the EC50 in the experiment on Cytomegalovirus [2] and in the experiment on Cytomegalovirus [7] were 13 µg/mL (≈ 42.5 µM) and 7 µg/mL (≈ 22.9 µM), respectively. In addition, the CC50 in the experiment on Cell line [8] was more than 50 µg/mL.

Turning to `O=C(CCC1CCCC1)N(O)c1ccc(Cl)cc1`, the IC50 with MCF7 is 10 µM; in the experiment on MOLT-4, 28 µM; in the experiment on HeLa [9] it was 30 µM; in the experiment with SW-620 it was 10 µM; with CCRF-CEM [10], 37 µM; in the experiment on HEp-2 it was 20 µM. For the same molecule, the values for the IC50 (in [4]; with L1210 [5]; in the experiment on MIA PaCa-2) were 10 µM, 38 µM and 7 µM, respectively. In the experiment with Cell line [1], the MCC is 100 µg/mL. Also, the results for the EC50 in the experiment with Cytomegalovirus [2] and in the experiment with Cytomegalovirus [7] were 10 µg/mL (≈ 37.3 µM) and 8 µg/mL (≈ 29.9 µM), respectively. Moreover, the midpoint of cytotoxicity with Cell line [8], the CC50, lay at 20 µg/mL (≈ 74.7 µM).

As for `O=C(C1CCCCC1)N(O)c1ccc(Cl)cc1`, the concentration for half-maximal inhibition (IC50) in the experiment on MCF7 is 80 µM; with MOLT-4 it was 19 µM; in the experiment with HeLa [9], 30 µM; in the experiment with SW-620, 10 µM; with HEp-2, 40 µM; in experiment [4], 100 µM. Further, the values for the IC50 in the experiment on L1210 [5], with CCRF-CEM [11] and with MIA PaCa-2 were 16 µM, 17 µM and 20 µM, respectively. In the experiment with Cell line [1], this molecule displayed an MCC not below 20 µg/mL. The concentration giving a half-maximal response (EC50) was 7.3 µg/mL (≈ 28.8 µM) with Cytomegalovirus [2] and 8.9 µg/mL (≈ 35.1 µM) in the experiment on Cytomegalovirus [7]. Also, it took 28 µg/mL (≈ 110 µM) to reach half-maximal cytotoxicity in the experiment with Cell line [8] (CC50).

In the case of `O=C(CC1CCCCC1)N(O)c1ccc(Cl)cc1`, the IC50 stood at 10 µM with MCF7; 33 µM in the experiment with MOLT-4; 16 µM in the experiment on CCRF-CEM [3]; 30 µM in the experiment with HeLa [9]; 9 µM with SW-620; 9 µM in the experiment on HEp-2. Besides, the IC50 in experiment [4] was determined as 50 µM; with L1210 [5], 26 µM; with MIA PaCa-2, 8 µM. Besides, in the experiment on Cell line [1], the MCC turned out to be 50 µg/mL. Also, the EC50 in the experiment on Cytomegalovirus [2] came out at 7.3 µg/mL (≈ 27.3 µM); in the experiment on Cytomegalovirus [7], 6.2 µg/mL (≈ 23.2 µM). The CC50 in the experiment with Cell line [8] was 129 µg/mL (≈ 482 µM).

With `O=C(CCC1CCCCC1)N(O)c1ccc(Cl)cc1`, the IC50 turned out to be 20 µM in the experiment on MCF7; 24 µM in the experiment with MOLT-4; 36 µM in the experiment on CCRF-CEM [3]; 30 µM in the experiment on HeLa [9]; 20 µM in the experiment with SW-620; 30 µM in the experiment on HEp-2. In addition, the values for the IC50 (in experiment [4]; in the experiment with L1210 [5]; with MIA PaCa-2) were 30 µM, 21 µM and 10 µM, respectively. Also, in the experiment on Cell line [1], the MCC is not below 4 µg/mL. Further, the EC50 was 1.5 µg/mL (≈ 5.32 µM) in the experiment on Cytomegalovirus [2] and 0.8 µg/mL (≈ 2.84 µM) with Cytomegalovirus [7]. The CC50 in the experiment on Cell line [8] amounted to 4.7 µg/mL (≈ 16.7 µM).

`O=C(C1CC1)N(O)c1ccc(Cl)cc1`: the IC50 with MCF7 is more than 100 µM; in the experiment on MOLT-4, 24 µM; with CCRF-CEM [3] it was 25 µM; in the experiment on HeLa [9], more than 80 µM; in the experiment on SW-620, 60 µM; in the experiment on HEp-2, more than 100 µM. Moreover, the IC50 in experiment [4] was more than 100 µM; in the experiment on L1210 [12], 22 µM; in the experiment on MIA PaCa-2 it was more than 100 µM. This molecule came in with an MCC in the experiment with Cell line [1] of 100 µg/mL. Moreover, the concentration for a half-maximal effect (EC50) in the experiment with Cytomegalovirus [2] and with Cytomegalovirus [7] was more than 20 µg/mL each time. The molecule also had a CC50 in the experiment with Cell line [8] of 37 µg/mL (≈ 175 µM).

For the molecule `Nc1ccn(C[C@@H](CO)OCP(=O)(O)O)c(=O)n1.O.O` [CIDOFOVIR], the MCC in the experiment with Cell line [1] was not below 400 µg/mL. In addition, the EC50 came to 0.18 µg/mL in the experiment with Cytomegalovirus [2] and 0.29 µg/mL with Cytomegalovirus [7]. The same molecule had a CC50 with Cell line [8] of 24 µg/mL.

`Nc1nc2c(ncn2COC(CO)CO)c(=O)[nH]1` [GANCICLOVIR]: the MCC in the experiment with Cell line [1] was not below 400 µg/mL. Further, the EC50 with Cytomegalovirus [2] and with Cytomegalovirus [7] was 0.37 µg/mL (≈ 1.45 µM) throughout.
